The structures appear in SMILES notation. Calls of active or inactive are those of the source. The rule behind the calls is not given here.

These results are taken from ChEMBL document CHEMBL3351896, “Small Molecule that Reverses Dexamethasone Resistance in T-cell Acute Lymphoblastic Leukemia (T-ALL)” (ACS Med Chem Lett, 2014).

Experiment [1] in a line: Growth inhibition of human CUTLL1 cells in absence of 1 uM dexamethasone after 48 hrs by alamar blue assay. The class given is functional, cell-based. The note with it: CUTLL1, 48 h. An outline of the steps: (§1)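 CUTLL1 cells given compound alone or with dexamethasone 1 μM. Growth inhibition measured by alamar blue after 48 h.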
The nature of experiment [2]: Growth inhibition of human CUTLL1 cells in presence of 1 uM dexamethasone after 48 hrs by alamar blue assay. Type of experiment: functional, cell-based. To be noted: CUTLL1, 48 h. An outline of the steps:
as §1

For experiment [3], the target named is T1, Gamma-secretase (Homo sapiens) (UniProt Q96BI3+Q9NZ42+Q8WW43+P49768+Q92542+P49810). Briefly: Inhibition of gamma secretase in human CUTLL1 cells assessed as effect on NOTCH cleavage level at 100 nM after 24 hrs by Western blotting. Type of experiment: cell-based.
The target in experiment [4] is T1, Gamma-secretase (Homo sapiens). In words: Inhibition of gamma secretase in human CUTLL1 cells assessed as effect on NOTCH cleavage level at 100 nM in presence of 1 uM dexamethasone after 24 hrs by Western blotting. Type of experiment: cell-based. The essentials: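 Dexamethasone-resistant human T-ALL CUTLL1 cells were treated for 24 h with the gamma-secretase inhibitor at 100 nM together with dexamethasone at 1 μM. Intracellular NOTCH (ICN) protein was then measured by Western blot.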

Experiment [5] deals with CUTLL1. In words: Growth inhibition of human CUTLL1 cells with low GR expression levels after 48 hrs by alamar blue assay. The class given is functional, cell-based. The essentials: (§2)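 Human CUTLL1 T-ALL cells engineered to express high (overexpressed) or low (knockdown) glucocorticoid receptor levels. Exposed to compound alone or with 1 μM dexamethasone. Alamar blue growth inhibition read after 48 h.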

The test system of experiment [6] is CUTLL1. Briefly: Induction of PARP1 cleavage in human CUTLL1 cells at 1 uM after 24 hrs by western blotting method. The class given is functional, cell-based.
Experiment [7] has as its system CUTLL1. Briefly: Growth inhibition of human CUTLL1 cells with high GR expression levels after 48 hrs by alamar blue assay. The class given is functional, cell-based. An outline of the steps: as §2
Experiment [8] deals with CUTLL1. Briefly: Growth inhibition of human CUTLL1 cells at 12.5 to 50 uM in presence of 1 uM dexamethasone and 1 uM […] and glucocorticoid receptor antagonist RU486 after 24 hrs by alamar blue assay.

As for `Nc1ncc(-c2ccc(F)cc2)c(C2CC2)n1`, the EC50 in experiment [1] and in experiment [2] was above 100 µM each time.

In the case of `Nc1ncc(-c2ccccc2)c(C2CC2)n1`, the EC50 in experiment [1] and in experiment [2] was above 100 µM in each case.

`CC(C)c1nc(N)ncc1-c1ccncc1`: the concentration for a half-maximal effect (EC50) in experiment [1] and in experiment [2] was above 100 µM each time.

Take `Nc1ncc(-c2ccccn2)c(C2CC2)n1`: the EC50 in experiment [1] and in experiment [2] was above 100 µM each time.

As for `C[C@H](NC(=O)Cc1cc(F)cc(F)c1)C(=O)N[C@H]1N=C(c2ccccc2)c2ccccc2N(C)C1=O`, the inhibition result in experiment [3] and in experiment [4] was “Active” in each case.

Consider `C[C@@H]1C[C@H]2[C@@H]3CCC4=CC(=O)C=C[C@]4(C)[C@@]3(F)[C@@H](O)C[C@]2(C)[C@@]1(O)C(=O)CO`, for which the “growth inhibition (GI)” value in the experiment with CUTLL1 [5] was “inactive”. Moreover, in the experiment with CUTLL1 [6], the result was inactive. Also, the “growth inhibition (GI)” value with CUTLL1 [7] was “Active”.

Consider `Nc1ncc(-c2cccnc2)c(C2CC2)n1`, for which the concentration for a half-maximal effect (EC50) in experiment [1] and in experiment [2] was above 100 µM throughout.

As to `Nc1ncc(-c2ccnc(F)c2)c(C2CC2)n1`, the EC50 in experiment [1] and in experiment [2] was above 100 µM throughout.

On to `Nc1ncc(-c2ccncc2)c(-c2ccoc2)n1`, for which the concentration for a half-maximal effect (EC50) in experiment [1] and in experiment [2] was above 100 µM each time.

Turning to `Nc1ncc(-c2cc(Cl)nc(Cl)c2)c(C2CC2)n1`, the EC50 in experiment [1] was 10 µM; in experiment [2], 7.6 µM.

As to `Nc1ncc(-c2ccnc(Cl)c2)c(C2CC2)n1`, the 50% effective concentration (EC50) in experiment [1] and in experiment [2] was above 100 µM throughout.

Consider `COc1ccc(-c2cnc(N)nc2C2CC2)cc1`, for which the concentration giving a half-maximal response (EC50) in experiment [1] and in experiment [2] was above 100 µM in each case.

Turning to `Nc1ncc(-c2ccncc2-c2ccoc2)c(C2CC2)n1`, the EC50 in experiment [1] and in experiment [2] was 28 µM throughout.

For `Nc1ncc(-c2ccnc3ccccc23)c(C2CC2)n1`, the EC50 in experiment [1] and in experiment [2] was above 100 µM each time.

For the molecule `Cc1nc(N)ncc1-c1ccncc1`, the EC50 in experiment [1] and in experiment [2] was above 100 µM in each case.

Turning to `Nc1ncc(-c2ccnc(-c3ccoc3)c2)c(C2CC2)n1`, the “growth inhibition (GI)” value with CUTLL1 [8] is “inactive”. For the same molecule, the EC50 in experiment [1] was above 100 µM; in experiment [2], 16 µM.

With `Nc1ncc(-c2ccncc2)c(C2CCC2)n1`, the concentration giving a half-maximal response (EC50) in experiment [1] and in experiment [2] was above 100 µM each time.

Consider `Nc1ncc(-c2ccncc2)c(-c2ccccc2)n1`, for which the EC50 in experiment [1] and in experiment [2] was above 100 µM each time.

In the case of `Cc1ncc(-c2ccncc2)c(C2CC2)n1`, the EC50 in experiment [1] and in experiment [2] was above 100 µM throughout.

With `Nc1ncc(-c2ccncc2-c2ccccc2)c(C2CC2)n1`, the EC50 in experiment [1] and in experiment [2] was above 100 µM each time.

As to `Nc1ncc(-c2ccncc2)cn1`, the EC50 in experiment [1] and in experiment [2] was above 100 µM in each case.

As to `C=Cc1cnccc1-c1cnc(N)nc1C1CC1`, the EC50 was 30 µM in experiment [1] and 29 µM in experiment [2].
